Calls of active or inactive are those of the source.
How the values were obtained:
[1] = target: Voltage-gated potassium channel, KQT; KCNQ2(Kv7.2)/KCNQ3(Kv7.3) (Homo sapiens, UniProt O43525+O43526); assay: Activation of KCNQ2/KCNQ3 expressed in CHO cells by isotopic efflux assay; assay type: cell-based
Method in brief: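 86Rb+ flux in K+-channel-expressing cells loaded by culture in 86RbCl, then washed in EBSS. Preincubated with drug (0.01-30 μM in EBSS), then efflux stimulated by submaximal KCl (generally 7-20 mM) with drug still present. Supernatant and SDS lysate counted by Cherenkov. Percent efflux normalized to high-KCl (generally 30-135 mM) maximum. EC50 from eight-point half-log curves; mean of 2-4 determinations ± SEM.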

Mus musculus [2] = assay: Anticonvulsant activity against maximal electroshock-induced seizures in CD1 mouse model at 10 mg/kg, po treated 30 mins before electroshock application; assay type: functional, organism-based; design: dose 10 mg/kg
Method in brief: (§1)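 Male CD-1 mice dosed po (10 mL/kg in 5% DMSO/95% of 0.5% HPMC/1% Tween 80) 30 min before corneal electroshock at 50 mA for 0.2 s, with 1% proparacaine in each eye. Latency to hindlimb extension recorded to 0.1 s. No extension within 6 s scored as protected (latency 6 s). Reported as protected/tested (8 per group), or EC50 derived from latency scores.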

Rattus norvegicus [3] = assay: Anticonvulsant activity in po dosed Sprague-Dawley rat assessed as inhibition of pentylenetetrazole-induced seizure treated 30 mins before PTZ challenge; assay type: functional, organism-based
Method in brief: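 Male Sprague-Dawley rats received compound po in 0.5% methylcellulose (1 mL/kg) 30 min before PTZ 85 mg/kg sc. Latency to tonic-clonic seizure timed from PTZ injection. No seizure within 15 min scored as protected (latency 15 min). EC50 derived from latency scores.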

Mus musculus [4] = assay: Anticonvulsant activity against maximal electroshock-induced seizures in CD1 mouse model at 30 mg/kg, ip treated 15 mins before electroshock application; assay type: functional, organism-based; design: dose 30 mg/kg
Method in brief: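 Male CD-1 mice dosed ip at 30 mg/kg (10 mL/kg in 5% DMSO/95% of 0.5% HPMC/1% Tween 80) 15 min before corneal electroshock (50 mA, 0.2 s, 1% proparacaine in eyes). Hindlimb extension latency measured; no extension by 6 s counted as protected. Reported as protected/tested out of 8 mice.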

Mus musculus [5] = assay: Anticonvulsant activity against maximal electroshock-induced seizures in CD1 mouse model at 30 mg/kg, po treated 30 mins before electroshock application; assay type: functional, organism-based; design: dose 30 mg/kg; method in brief: as §1
Mus musculus [6] = assay: Anticonvulsant activity against maximal electroshock-induced seizures in CD1 mouse model at 20 mg/kg, po treated 30 mins before electroshock application; assay type: functional, organism-based; design: dose 20 mg/kg; method in brief: as §1
Rattus norvegicus [7] = assay: Analgesic activity in Sprague-Dawley rat assessed as reduction of spinal nerve ligation-induced allodynia score at 100 mg/kg, iv; assay type: functional; design: scale not given: the % may be the effect or the level left
Method in brief: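 L5 spinal nerve ligation (4.0 silk, distal to DRG, halothane anesthesia) in male Sprague-Dawley rats, with 2-3 weeks recovery. Tactile allodynia read as von Frey paw withdrawal threshold on a wire mesh floor, capped at 15 g. Baseline measured right before dosing; behaviour tested 1 and 2 h after administration.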

Rattus norvegicus [8] = assay: Antinociceptive activity in formalin-treated Sprague-Dawley rat model assessed as reduction in hind paw flinches at 100 mg/kg, iv measured during 11 to 60 mins of phase 2 flinches; assay type: functional; design: scale not given: the % may be the effect or the level left
Method in brief: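 Formalin test in male Sprague-Dawley rats fitted with a 0.5 g metal band on the right hind paw. Rats received 50 μL of 2.5% formalin sc into the dorsal right hind paw and were placed unrestrained over an electromagnetic detector. Flinches were counted for 60 min, with phase II defined as 11-60 min.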

Rattus norvegicus [9] = assay: Analgesic activity in Sprague-Dawley rat assessed as reduction of spinal nerve ligation-induced allodynia score at 10 mg/kg, po; assay type: functional; design: scale not given: the % may be the effect or the level left
Method in brief: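 Male Sprague-Dawley rats; L5 spinal nerve tightly ligated with 4.0 silk distal to the DRG under halothane, then 2-3 weeks recovery. Dosed po in 0.5% methylcellulose. Von Frey tactile withdrawal thresholds measured on a wire mesh floor, top threshold 15 g. Baseline taken just before dosing; testing at 1 and 2 h post-dose.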

Rattus norvegicus [10] = assay: Antinociceptive activity in formalin-treated Sprague-Dawley rat model assessed as reduction in hind paw flinches at 17 mg/kg, po measured during 11 to 60 mins of phase 2 flinches; assay type: functional; design: scale not given: the % may be the effect or the level left
Method in brief: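 Male Sprague-Dawley rats dosed po in 0.5% methylcellulose 1 h before assay. A 0.5 g metal band was glued to the right hind paw 1 h beforehand. 2.5% formalin (50 μL) was injected sc into the dorsal right hind paw. An electromagnetic detector counted flinches for 60 min; phase II is 11-60 min post-injection.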

Chain of Voltage-gated potassium channel, KQT; KCNQ2(Kv7.2)/KCNQ3(Kv7.3) (O43526 whole entry): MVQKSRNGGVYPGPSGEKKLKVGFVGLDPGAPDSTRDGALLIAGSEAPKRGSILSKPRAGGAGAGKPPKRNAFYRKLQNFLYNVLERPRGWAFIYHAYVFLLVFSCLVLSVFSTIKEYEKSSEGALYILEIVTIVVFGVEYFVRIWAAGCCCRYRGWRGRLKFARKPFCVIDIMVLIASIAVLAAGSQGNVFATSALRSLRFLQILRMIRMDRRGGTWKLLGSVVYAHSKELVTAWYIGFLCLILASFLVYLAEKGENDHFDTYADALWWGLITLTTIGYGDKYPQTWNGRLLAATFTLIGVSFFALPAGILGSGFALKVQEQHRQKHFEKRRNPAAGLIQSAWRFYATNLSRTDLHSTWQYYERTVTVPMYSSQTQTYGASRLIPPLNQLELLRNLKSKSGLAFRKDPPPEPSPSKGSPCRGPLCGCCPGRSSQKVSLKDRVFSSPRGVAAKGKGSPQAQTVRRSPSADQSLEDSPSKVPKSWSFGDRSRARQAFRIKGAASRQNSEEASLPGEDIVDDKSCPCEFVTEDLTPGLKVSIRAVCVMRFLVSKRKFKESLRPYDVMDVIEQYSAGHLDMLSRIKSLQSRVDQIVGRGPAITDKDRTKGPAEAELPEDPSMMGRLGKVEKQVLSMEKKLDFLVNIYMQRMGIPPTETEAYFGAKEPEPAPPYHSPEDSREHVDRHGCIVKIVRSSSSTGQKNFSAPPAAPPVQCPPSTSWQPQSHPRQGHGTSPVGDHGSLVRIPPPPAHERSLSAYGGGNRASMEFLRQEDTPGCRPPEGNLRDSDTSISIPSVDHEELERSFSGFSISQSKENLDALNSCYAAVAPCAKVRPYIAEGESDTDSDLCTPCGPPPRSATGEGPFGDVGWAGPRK
Chain of Voltage-gated potassium channel, KQT; KCNQ2(Kv7.2)/KCNQ3(Kv7.3) (O43525 whole entry): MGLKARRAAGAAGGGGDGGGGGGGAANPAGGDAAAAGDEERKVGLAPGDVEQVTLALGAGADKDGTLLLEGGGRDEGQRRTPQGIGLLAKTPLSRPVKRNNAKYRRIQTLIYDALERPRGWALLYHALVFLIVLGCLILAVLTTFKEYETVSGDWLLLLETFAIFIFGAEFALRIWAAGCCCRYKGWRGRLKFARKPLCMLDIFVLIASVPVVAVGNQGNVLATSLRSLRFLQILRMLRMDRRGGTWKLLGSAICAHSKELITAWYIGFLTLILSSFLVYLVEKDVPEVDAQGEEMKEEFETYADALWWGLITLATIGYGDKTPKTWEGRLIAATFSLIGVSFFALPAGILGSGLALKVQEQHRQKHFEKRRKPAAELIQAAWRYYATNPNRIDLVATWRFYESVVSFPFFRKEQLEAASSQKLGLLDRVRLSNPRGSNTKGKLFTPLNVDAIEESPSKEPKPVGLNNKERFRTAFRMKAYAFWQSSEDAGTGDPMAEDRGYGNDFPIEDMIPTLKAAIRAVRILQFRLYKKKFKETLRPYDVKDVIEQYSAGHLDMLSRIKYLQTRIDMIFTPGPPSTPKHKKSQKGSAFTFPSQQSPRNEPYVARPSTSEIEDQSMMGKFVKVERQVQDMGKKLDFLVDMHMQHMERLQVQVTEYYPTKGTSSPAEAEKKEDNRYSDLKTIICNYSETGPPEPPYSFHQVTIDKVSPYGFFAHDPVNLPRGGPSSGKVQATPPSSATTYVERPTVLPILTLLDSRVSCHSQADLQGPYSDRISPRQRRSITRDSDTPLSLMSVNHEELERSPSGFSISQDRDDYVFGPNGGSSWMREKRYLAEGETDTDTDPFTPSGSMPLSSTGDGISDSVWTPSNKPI

| SMILES | EC50 [1] [µM] | also measured |
| --- | --- | --- |
| CCn1/c(=N/NC(=O)C23CC4CC(CC(C4)C2)C3)sc2ccccc21 | 0.57 |  |
| Cn1/c(=N/NC(=O)OC(C)(C)C)sc2cc(OC(F)(F)F)ccc21 | 0.023 | Activity (Mus musculus [2]): Active |
| Cn1/c(=N/NC(=O)C(C)(C)C)sc2cc(OC(F)(F)F)ccc21 | 0.71 | EC50 (Rattus norvegicus [3]): 3.8 mg/kg; Activity (Mus musculus [2]): inactive |
| Cn1/c(=N/NC(=O)C23CC4CC(CC(C4)C2)C3)sc2cc(OC(F)(F)F)ccc21 | 0.025 | Activity (Mus musculus [4]): Active |
| Cn1/c(=N/NC(=O)C23CC4CC(CC(C4)C2)C3)sc2c(C(F)(F)F)cccc21 | 2.08 |  |
| Cn1/c(=N/NC(=O)C23CC4CC(CC(C4)C2)C3)sc2ccc(C(F)(F)F)cc21 | 0.053 | Activity (Mus musculus [5]): inactive |
| Cn1/c(=N/NC(=O)C2CCCC2)sc2cc(OC(F)(F)F)ccc21 | 0.062 | Activity (Mus musculus [6]): inactive |
| CC(=O)N/N=c1\sc2cc(OC(F)(F)F)ccc2n1C | > 10 |  |
| Cn1/c(=N/NC(=O)C23CC4CC(CC(C4)C2)C3)sc2cc(F)cc(F)c21 | 0.16 |  |
| Cn1/c(=N/NC(=O)C23CC4CC(CC(C4)C2)C3)sc2ccccc21 | 0.027 |  |
| NCC1(CC(=O)O)CCCCC1 [GABAPENTIN] |  | Activity (Rattus norvegicus [7]): 70%; Activity (Rattus norvegicus [8]): 61% |
| Cn1/c(=N/NC(=O)C23CC4CC(CC(C4)C2)C3)sc2cccc(F)c21 | 0.38 |  |
| Cn1/c(=N/NC(=O)c2ccccc2)sc2cc(OC(F)(F)F)ccc21 | 0.26 |  |
| Cn1/c(=N/NC(=O)C23CC4CC(CC(C4)C2)C3)oc2ccccc21 | 2.7 |  |
| Cn1/c(=N/NC(=O)OC2CCCC2)sc2cc(OC(F)(F)F)ccc21 | 0.029 |  |
| Cn1/c(=N/NC(=O)C2CCCCC2)sc2cc(OC(F)(F)F)ccc21 | 0.028 |  |
| CCOC(=O)Nc1ccc(NCc2ccc(F)cc2)cc1N [EZOGABINE] |  | Activity (Rattus norvegicus [9]): 0%; Activity (Rattus norvegicus [10]): 49% |
| Cn1/c(=N/NC(=O)C2CCCO2)sc2cc(OC(F)(F)F)ccc21 (centres undefined) | 5.57 |  |
| Cn1/c(=N/NC(=O)C23CC4CC(CC(C4)C2)C3)sc2cc(F)ccc21 | 0.028 | Activity (Mus musculus [5]): inactive |
| Cn1/c(=N/NC(=O)C23CC4CC(CC(C4)C2)C3)sc2cc(F)c(F)cc21 | 0.021 |  |
| Cn1/c(=N/NC(=O)c2ccco2)sc2cc(OC(F)(F)F)ccc21 | 0.5 |  |
| CN(/N=c1\sc2ccccc2n1C)C(=O)C12CC3CC(CC(C3)C1)C2 | > 10 |  |
| Cn1/c(=N/NC(=O)c2cccc(F)c2)sc2cc(OC(F)(F)F)ccc21 | 0.1 |  |
| Cn1/c(=N/NC(=O)C2CCOC2)sc2cc(OC(F)(F)F)ccc21 (centres undefined) | 6.73 |  |
| Cn1/c(=N/NC(=O)c2ccc(F)cc2)sc2cc(OC(F)(F)F)ccc21 | 0.044 |  |
| Cn1/c(=N/NC(=O)C23CC4CC(CC(C4)C2)C3)sc2c(F)cccc21 | 0.098 | Activity (Mus musculus [6]): inactive |
| Cn1/c(=N/NC(=O)C23CC4CC(CC(C4)C2)C3)sc2cccc(C(F)(F)F)c21 | 0.091 |  |
| Cn1/c(=N/NC(=O)C23CC4CC(CC(C4)C2)C3)sc2cc(C(F)(F)F)ccc21 | 0.16 | Activity (Mus musculus [5]): inactive |
